Calls of active or inactive are those of the source. The calls are words filed in the database; no cut-off is given here. Where only a bound is given, the exact number is not on record here.

Assay [1] addresses Tyrosine-protein kinase Fer (Homo sapiens, UniProt P16591). Kind of assay: Inhibition of FER in human HeLa cells lysate at 10 uM pre incubated for 15 mins followed by ATP acyl phosphate probe addition and measured after 10 mins by LC-MS/MS analysis relative to control. The class given is subcellular. The note with it: time 25.0 min.
The target in assay [2] is Glycogen synthase kinase-3 alpha (Homo sapiens, UniProt P49840). In words: Inhibition of GSK3A in human HeLa cells lysate at 2 uM pre incubated for 15 mins followed by ATP acyl phosphate probe addition and measured after 10 mins by LC-MS/MS analysis relative to control. It is filed as subcellular. The settings on record: time 25.0 min.
For assay [3], the target named is T1, Interleukin-1 receptor-associated kinase 4 (Homo sapiens) (UniProt Q9NWZ3).
T1 sequence (whole entry): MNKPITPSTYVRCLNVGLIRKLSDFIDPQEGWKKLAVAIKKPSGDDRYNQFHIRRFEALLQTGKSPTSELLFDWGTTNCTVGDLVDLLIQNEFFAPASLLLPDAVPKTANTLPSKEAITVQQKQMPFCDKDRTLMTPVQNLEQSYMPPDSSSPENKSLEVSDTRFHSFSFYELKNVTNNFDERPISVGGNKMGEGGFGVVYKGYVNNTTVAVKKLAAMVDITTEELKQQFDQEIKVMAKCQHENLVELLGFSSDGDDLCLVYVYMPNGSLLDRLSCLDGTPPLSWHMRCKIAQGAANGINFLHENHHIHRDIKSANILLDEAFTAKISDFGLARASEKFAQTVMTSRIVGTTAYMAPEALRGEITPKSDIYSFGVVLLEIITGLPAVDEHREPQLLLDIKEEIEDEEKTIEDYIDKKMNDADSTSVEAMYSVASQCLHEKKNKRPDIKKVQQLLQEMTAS
In words: Inhibition of IRAK4 in human HeLa cells lysate at 50 uM pre incubated for 15 mins followed by ADP acyl phosphate probe addition and measured after 10 mins by LC-MS/MS analysis relative to control. It is filed as subcellular. The settings on record: time 25.0 min.

Assay [4] deals with Epidermal growth factor receptor (Homo sapiens, UniProt P00533). Kind of assay: Inhibition of EGFR in human HeLa cells lysate at 2 uM pre incubated for 15 mins followed by ADP acyl phosphate probe addition and measured after 10 mins by LC-MS/MS analysis relative to control. The note with it: time 25.0 min. It is filed as subcellular.
In assay [5] the target is Mitogen-activated protein kinase 7 (Mus musculus) (UniProt Q9WVS8). In words: Inhibition of BMK1 in mouse MEF cells transfected with PML2D S403D/T409D mutant assessed as increase in p21 protein expression at 5 uM incubated for 16 hrs by Western blot analysis. The class given is cell-based. An outline of the steps: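 Pml−/− MEFs infected with Ad-EV, Ad-PML or Ad-PML2D. Three days later treated ±5 μM inhibitor for 16 h. p21 western blot quantified by densitometry and normalized to GAPDH, relative to untreated Ad-EV-infected Pml−/− cells set as 1. n = 3, ±SEM.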

Assay [6] concerns the target Calcium/calmodulin-dependent protein kinase type II subunit gamma (Homo sapiens, UniProt Q13555). In words: Inhibition of CAMK2g in human HeLa cells lysate at 50 uM pre incubated for 15 mins followed by ATP acyl phosphate probe addition and measured after 10 mins by LC-MS/MS analysis relative to control. It is filed as subcellular. The settings on record: time 25.0 min. The method in brief:
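KiNativ-type profiling in HeLa lysate (5 mg/mL total protein). Lysate preincubated 15 min with inhibitor at 50, 10, 2, 0.8 or 0 μM, then ATP or ADP acylphosphate probe added (5 μM final) for 10 min. Reaction stopped with urea and analysed by targeted MS, using up to four fragment ions per kinase peptide-probe conjugate. % inhibition calculated against untreated lysate. Duplicate reactions.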

The target of assay [7] is Casein kinase I isoform alpha (Homo sapiens, UniProt P48729). Kind of assay: Inhibition of CK1alpha in human HeLa cells lysate at 10 uM pre incubated for 15 mins followed by ATP acyl phosphate probe addition and measured after 10 mins by LC-MS/MS analysis relative to control. The note with it: time 25.0 min. The class given is subcellular.
For assay [8], the target named is T2, Glycogen synthase kinase-3 beta (Homo sapiens, UniProt P49841). Kind of assay: Inhibition of GSK3B isoform 2 in human HeLa cells lysate at 2 uM pre incubated for 15 mins followed by ADP acyl phosphate probe addition and measured after 10 mins by LC-MS/MS analysis relative to control. The class given is subcellular. The note with it: time 25.0 min.
Assay [9] can be described thus: Inhibition of PKD1/2 in human HeLa cells lysate at 10 uM pre incubated for 15 mins followed by ATP acyl phosphate probe addition and measured after 10 mins by LC-MS/MS analysis relative to control. The settings on record: 25 min, condition cancer.
Assay [10] deals with Serine/threonine-protein kinase 3/4 (Homo sapiens) (UniProt Q13043+Q13188). Kind of assay: Inhibition of MST1/2 in human HeLa cells lysate at 2 uM pre incubated for 15 mins followed by ATP acyl phosphate probe addition and measured after 10 mins by LC-MS/MS analysis relative to control. It is filed as subcellular. The settings on record: time 25.0 min.
Assay [11] concerns the target T2, Glycogen synthase kinase-3 beta. Kind of assay: Inhibition of GSK3B isoform 2 in human HeLa cells lysate at 10 uM pre incubated for 15 mins followed by ATP acyl phosphate probe addition and measured after 10 mins by LC-MS/MS analysis relative to control. The settings on record: time 25.0 min. The class given is subcellular.
For assay [12], the target named is Tyrosine-protein kinase Fyn (Homo sapiens, UniProt P06241). In words: Inhibition of FYN in human HeLa cells lysate pre incubated for 15 mins followed by ADP acyl phosphate probe addition and measured after 10 mins by LC-MS/MS analysis. The class given is subcellular.
Assay [13] concerns the target T3, Phosphatidylinositol 5-phosphate 4-kinase type-2 alpha (Homo sapiens) (UniProt P48426).
T3 sequence (whole entry): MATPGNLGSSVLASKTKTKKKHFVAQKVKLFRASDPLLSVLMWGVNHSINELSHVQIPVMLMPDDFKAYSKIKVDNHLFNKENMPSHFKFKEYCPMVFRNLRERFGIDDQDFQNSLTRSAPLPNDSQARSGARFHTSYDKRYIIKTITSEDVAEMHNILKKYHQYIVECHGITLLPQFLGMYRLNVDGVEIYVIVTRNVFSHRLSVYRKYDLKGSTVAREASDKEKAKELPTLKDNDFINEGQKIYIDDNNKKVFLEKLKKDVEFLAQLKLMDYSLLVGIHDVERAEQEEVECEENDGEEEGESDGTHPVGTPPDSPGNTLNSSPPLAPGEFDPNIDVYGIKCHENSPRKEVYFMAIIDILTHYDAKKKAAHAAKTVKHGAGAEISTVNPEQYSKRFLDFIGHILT
Kind of assay: Inhibition of PIP5K2A in human HeLa cells lysate at 2 uM pre incubated for 15 mins followed by ATP acyl phosphate probe addition and measured after 10 mins by LC-MS/MS analysis relative to control. The class given is subcellular. The note with it: time 25.0 min.

Assay [14] concerns the target Cyclin-dependent kinase 13 (Homo sapiens, UniProt Q14004). In words: Inhibition of CHED in human HeLa cells lysate at 10 uM pre incubated for 15 mins followed by ADP acyl phosphate probe addition and measured after 10 mins by LC-MS/MS analysis relative to control. The class given is subcellular. The settings on record: time 25.0 min. The method in brief:
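KiNativ profiling in HeLa lysate (5 mg/mL total protein). Lysate incubated 15 min with inhibitor at 50, 10, 2, 0.8 or 0 μM. ATP or ADP acylphosphate probe then added (5 μM final) and reacted 10 min. Reaction stopped with urea and analysed by targeted MS, using up to four fragment ions per kinase peptide-probe conjugate. % inhibition taken against untreated lysate. Run in duplicate.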

For assay [15], the target named is Ribosomal protein S6 kinase beta-2 (Homo sapiens, UniProt Q9UBS0). Kind of assay: Inhibition of P70S6KB in human HeLa cells lysate pre incubated for 15 mins followed by ATP acyl phosphate probe addition and measured after 10 mins by LC-MS/MS analysis. The class given is subcellular.
Chain of Ribosomal protein S6 kinase beta-2 (Q9UBS0 whole entry): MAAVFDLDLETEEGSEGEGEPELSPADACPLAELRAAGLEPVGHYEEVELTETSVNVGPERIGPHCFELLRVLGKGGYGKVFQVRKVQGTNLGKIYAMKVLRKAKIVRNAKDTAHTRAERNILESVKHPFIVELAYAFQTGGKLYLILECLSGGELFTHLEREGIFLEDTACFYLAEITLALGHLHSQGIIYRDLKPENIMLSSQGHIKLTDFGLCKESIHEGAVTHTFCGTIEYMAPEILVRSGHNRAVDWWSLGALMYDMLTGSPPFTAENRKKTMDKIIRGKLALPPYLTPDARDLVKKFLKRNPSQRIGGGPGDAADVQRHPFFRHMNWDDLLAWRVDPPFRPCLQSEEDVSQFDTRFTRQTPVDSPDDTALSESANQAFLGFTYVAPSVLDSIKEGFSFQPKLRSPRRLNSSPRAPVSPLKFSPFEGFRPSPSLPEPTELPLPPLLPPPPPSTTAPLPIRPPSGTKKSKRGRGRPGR

T2 sequence (P49841 whole entry, looked up, canonical isoform): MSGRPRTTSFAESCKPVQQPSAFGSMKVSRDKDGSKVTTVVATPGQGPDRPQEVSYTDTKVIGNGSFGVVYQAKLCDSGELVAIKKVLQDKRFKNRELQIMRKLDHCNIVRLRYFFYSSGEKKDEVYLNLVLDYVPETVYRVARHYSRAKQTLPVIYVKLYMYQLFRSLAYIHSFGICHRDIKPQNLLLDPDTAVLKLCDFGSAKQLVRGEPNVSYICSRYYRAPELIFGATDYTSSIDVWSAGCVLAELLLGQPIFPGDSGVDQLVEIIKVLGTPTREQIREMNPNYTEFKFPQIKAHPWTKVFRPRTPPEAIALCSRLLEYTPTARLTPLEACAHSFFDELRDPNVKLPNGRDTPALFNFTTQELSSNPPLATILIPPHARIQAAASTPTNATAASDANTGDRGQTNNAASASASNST
Chain of Serine/threonine-protein kinase 3/4 (Homo sapiens) (Q13043 whole entry, looked up, canonical isoform): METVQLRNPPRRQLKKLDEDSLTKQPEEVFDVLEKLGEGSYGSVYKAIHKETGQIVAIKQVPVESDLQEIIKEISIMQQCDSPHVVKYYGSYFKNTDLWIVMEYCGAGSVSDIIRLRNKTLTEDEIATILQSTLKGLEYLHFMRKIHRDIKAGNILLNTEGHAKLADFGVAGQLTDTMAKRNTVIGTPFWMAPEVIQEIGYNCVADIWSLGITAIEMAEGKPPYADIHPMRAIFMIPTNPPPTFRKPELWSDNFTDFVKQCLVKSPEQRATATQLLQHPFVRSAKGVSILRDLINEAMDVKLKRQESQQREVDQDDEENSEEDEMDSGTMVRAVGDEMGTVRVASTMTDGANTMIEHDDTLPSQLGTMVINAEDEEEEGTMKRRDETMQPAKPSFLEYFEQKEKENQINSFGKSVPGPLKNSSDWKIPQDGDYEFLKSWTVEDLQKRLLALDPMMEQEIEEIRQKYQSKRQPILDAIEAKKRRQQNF
Chain of Serine/threonine-protein kinase 3/4 (Homo sapiens) (Q13188 whole entry, looked up, canonical isoform): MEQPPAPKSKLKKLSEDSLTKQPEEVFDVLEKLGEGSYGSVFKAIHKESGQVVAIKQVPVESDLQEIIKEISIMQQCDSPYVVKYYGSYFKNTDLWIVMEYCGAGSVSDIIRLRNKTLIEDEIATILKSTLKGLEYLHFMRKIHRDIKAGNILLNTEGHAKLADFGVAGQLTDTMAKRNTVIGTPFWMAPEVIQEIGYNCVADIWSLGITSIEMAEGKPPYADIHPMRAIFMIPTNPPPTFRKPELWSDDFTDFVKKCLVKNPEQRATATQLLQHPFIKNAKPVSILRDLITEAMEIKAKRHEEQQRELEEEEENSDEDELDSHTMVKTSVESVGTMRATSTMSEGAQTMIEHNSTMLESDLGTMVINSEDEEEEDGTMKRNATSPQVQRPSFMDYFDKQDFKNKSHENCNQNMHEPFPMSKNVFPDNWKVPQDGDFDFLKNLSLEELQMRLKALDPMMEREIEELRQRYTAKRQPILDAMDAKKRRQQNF
Chain of Glycogen synthase kinase-3 alpha (P49840 2-483 limits assumed): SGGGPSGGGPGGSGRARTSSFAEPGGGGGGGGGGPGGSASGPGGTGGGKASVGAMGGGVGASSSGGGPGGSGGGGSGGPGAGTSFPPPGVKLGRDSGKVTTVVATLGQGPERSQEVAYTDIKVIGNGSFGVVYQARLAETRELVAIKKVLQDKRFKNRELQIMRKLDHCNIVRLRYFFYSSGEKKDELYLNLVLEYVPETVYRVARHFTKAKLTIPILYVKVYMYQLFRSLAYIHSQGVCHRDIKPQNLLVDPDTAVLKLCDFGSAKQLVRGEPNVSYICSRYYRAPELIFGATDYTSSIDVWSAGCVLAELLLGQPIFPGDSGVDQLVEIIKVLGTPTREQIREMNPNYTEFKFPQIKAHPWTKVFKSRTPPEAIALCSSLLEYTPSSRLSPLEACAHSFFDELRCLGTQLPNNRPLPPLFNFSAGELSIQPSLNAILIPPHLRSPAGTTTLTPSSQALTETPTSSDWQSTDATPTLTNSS
Chain of Epidermal growth factor receptor (P00533 whole entry): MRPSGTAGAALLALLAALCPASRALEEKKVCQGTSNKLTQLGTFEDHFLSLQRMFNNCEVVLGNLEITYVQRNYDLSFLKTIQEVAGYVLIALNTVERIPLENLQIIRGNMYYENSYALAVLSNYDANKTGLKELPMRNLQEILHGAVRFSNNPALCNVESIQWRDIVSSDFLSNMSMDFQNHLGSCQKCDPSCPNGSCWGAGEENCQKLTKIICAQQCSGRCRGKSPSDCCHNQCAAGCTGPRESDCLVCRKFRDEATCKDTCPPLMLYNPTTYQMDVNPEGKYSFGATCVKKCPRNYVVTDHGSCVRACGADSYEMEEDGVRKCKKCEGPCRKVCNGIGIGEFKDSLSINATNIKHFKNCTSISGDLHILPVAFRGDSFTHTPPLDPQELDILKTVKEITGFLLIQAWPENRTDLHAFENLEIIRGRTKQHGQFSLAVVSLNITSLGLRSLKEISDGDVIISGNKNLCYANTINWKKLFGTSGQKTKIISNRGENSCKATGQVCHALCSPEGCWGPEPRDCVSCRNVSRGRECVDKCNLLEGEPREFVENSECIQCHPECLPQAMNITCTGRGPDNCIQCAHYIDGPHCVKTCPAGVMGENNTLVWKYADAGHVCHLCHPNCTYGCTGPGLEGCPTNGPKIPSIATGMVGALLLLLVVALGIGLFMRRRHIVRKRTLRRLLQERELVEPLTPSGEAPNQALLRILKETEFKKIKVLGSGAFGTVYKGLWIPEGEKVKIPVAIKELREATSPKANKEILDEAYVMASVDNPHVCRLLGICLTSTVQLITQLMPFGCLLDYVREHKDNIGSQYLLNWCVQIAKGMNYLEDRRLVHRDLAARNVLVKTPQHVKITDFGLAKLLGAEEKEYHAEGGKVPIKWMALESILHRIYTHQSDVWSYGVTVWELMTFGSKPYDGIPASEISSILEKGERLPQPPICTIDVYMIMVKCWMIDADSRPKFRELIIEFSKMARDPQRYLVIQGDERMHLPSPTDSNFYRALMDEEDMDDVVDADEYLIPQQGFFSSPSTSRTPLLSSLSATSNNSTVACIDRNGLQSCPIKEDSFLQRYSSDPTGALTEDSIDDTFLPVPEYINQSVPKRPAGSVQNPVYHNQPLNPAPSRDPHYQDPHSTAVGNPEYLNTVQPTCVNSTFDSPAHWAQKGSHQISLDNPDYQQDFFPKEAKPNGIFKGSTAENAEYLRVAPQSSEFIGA
Chain of Mitogen-activated protein kinase 7 (Mus musculus) (Q9WVS8 whole entry): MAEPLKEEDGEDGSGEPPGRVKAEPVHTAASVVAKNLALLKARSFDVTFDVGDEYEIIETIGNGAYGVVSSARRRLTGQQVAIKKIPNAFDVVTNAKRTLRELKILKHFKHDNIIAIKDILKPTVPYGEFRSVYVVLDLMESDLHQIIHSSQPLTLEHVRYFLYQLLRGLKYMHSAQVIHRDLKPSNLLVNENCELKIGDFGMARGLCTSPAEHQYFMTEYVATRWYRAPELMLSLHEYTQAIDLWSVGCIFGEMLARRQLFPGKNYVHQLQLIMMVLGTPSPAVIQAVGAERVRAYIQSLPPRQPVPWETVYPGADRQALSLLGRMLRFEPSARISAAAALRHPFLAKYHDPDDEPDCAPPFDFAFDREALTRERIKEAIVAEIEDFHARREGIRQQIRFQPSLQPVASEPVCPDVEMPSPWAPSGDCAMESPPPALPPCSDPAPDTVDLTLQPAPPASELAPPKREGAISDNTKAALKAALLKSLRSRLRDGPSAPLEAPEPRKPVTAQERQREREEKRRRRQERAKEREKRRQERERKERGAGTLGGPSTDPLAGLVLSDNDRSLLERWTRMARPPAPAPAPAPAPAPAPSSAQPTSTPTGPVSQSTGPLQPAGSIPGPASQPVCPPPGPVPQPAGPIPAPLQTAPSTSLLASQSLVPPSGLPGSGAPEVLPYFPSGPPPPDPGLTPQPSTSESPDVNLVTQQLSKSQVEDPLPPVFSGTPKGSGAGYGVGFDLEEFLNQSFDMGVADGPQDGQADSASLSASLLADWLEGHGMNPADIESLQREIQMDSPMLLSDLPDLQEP
Chain of Casein kinase I isoform alpha (P48729 2-337 limits assumed): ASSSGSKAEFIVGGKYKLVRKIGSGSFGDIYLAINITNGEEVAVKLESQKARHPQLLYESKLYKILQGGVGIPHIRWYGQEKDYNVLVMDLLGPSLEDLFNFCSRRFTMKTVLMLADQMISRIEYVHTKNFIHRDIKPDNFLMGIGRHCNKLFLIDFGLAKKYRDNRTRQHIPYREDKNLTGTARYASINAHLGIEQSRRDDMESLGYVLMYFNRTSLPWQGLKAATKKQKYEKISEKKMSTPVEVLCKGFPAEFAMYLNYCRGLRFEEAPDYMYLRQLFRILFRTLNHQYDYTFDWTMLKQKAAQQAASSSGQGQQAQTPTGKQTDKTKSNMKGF

On to `CCOc1cc(N2CCC(O)CC2)ccc1Nc1ncc2c(n1)N(C)c1ccccc1C(=O)N2C`, for which the inhibition in [1] is 0%; in assay [2], -5.5%; in [3], -0.4%; in assay [4], 12.2%; in assay [6], 13.9%; in assay [7], -7.9%. In addition, the inhibition in [8] is 18.5%; in assay [10], -9%; in assay [11], -7.8%; in [13] it was -4.6%; in [14], 10.7%. Moreover, in assay [5], the inhibition result is “inactive”. The inhibition at 10 µM in assay [9] is -23%. Further, the 50% inhibitory concentration (IC50) in [12] and in assay [15] was over 50 µM in each case.

These data come from ChEMBL document CHEMBL5661979, “Pharmacological inhibition of BMK1 suppresses tumor growth through promyelocytic leukemia protein” (Cancer Cell, 2010).
